Tests used:
Plasmodium falciparum = assay: Antimalarial activity against multidrug-resistant Plasmodium falciparum K1 infected in human erythrocytes after 48 hrs by [3H]hypoxanthine incorporation assay; assay type: functional, organism-based
Outline: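 K1 parasites kept in RPMI 1640 with 20 mM HEPES, 32 mM NaHCO3, 10% human serum and 3% erythrocytes, at 37 °C under 3% CO2. Ring-stage culture (1.5% haematocrit, 1% parasitemia) was exposed to compound for 24 h at 0.1% DMSO final. 0.5 µCi [3H]hypoxanthine was then added for a further 24 h. Incorporation was scintillation-counted, and growth was expressed as treated/untreated cpm ×100.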

[1] = Cytotoxicity against HuCCa1 cells after 48 hrs by MTT assay; assay type: functional, cell-based; conditions: Homo sapiens, HuCC-A1, 48 h
Outline: (§1)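 Adherent cells seeded at 10,000-20,000 per well and preincubated 24 h at 37 °C, 5% CO2. Serial dilutions of compound added in an equal volume of medium, DMSO as negative control, then 48 h further incubation. Surviving cells measured by MTT. IC50 is the concentration giving 50% growth inhibition relative to the DMSO control.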

HepG2 = assay: Cytotoxicity against human HepG2 cells after 48 hrs by MTT assay; assay type: functional, cell-based; conditions: HepG2, 48 h; outline: as §1
A549 = assay: Cytotoxicity against human A549 cells after 48 hrs by MTT assay; assay type: functional, cell-based; conditions: A549, 48 h
Outline: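 Adherent cells seeded at 10,000-20,000 per well and preincubated 24 h at 37 °C, 5% CO2. Serial dilutions of compound added in an equal volume of medium, DMSO as negative control, then 48 h further incubation. Surviving cells measured by MTT.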

[2] = Cytotoxicity against human MOLT3 cells after 48 hrs by XTT assay; assay type: functional, cell-based; conditions: MOLT-3, 48 h
Outline: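 Suspension MOLT-3 cells seeded at 10,000-20,000 per well and preincubated 24 h at 37 °C, 5% CO2. Compound serial dilutions added in an equal volume of medium, DMSO as negative control, then 48 h. Surviving cells measured by XTT. IC50 is the concentration inhibiting growth 50% relative to the DMSO control.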

Vero = assay: Cytotoxicity against African green monkey Vero cells after 4 days by GFP detection method; assay type: cell-based; conditions: Chlorocebus sabaeus, 96 h
Outline: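 Vero cells stably transfected with pEGFP-N1, kept in MEM with 10% heat-inactivated FBS, 2 mM L-glutamine, 1 mM pyruvate, 0.8 mg/mL geneticin at 37 °C, 5% CO2. Cells at 3.3 × 10^4 cells/mL added to compounds prediluted in 0.5% DMSO, 384-well, 4 days. GFP fluorescence read at ex 485/em 535 nm, day-0 background subtracted. IC50 from 6-point 3-fold dilution curves.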

[3] = Plasmodium falciparum, K1, read-out: IC50

COc1ccc(CCNS(=O)(=O)c2cccc(NC3=C(Cl)C(=O)c4ccccc4C3=O)c2)cc1OC
IC50 (Plasmodium falciparum; [3]): 10.1 µM | IC50 [1]: 8.5 µM | IC50 (HepG2): 9.49 µM | IC50 (A549): 27.2 µM | IC50 [2]: 4.95 µM | IC50 (Vero): 3.76 µM

O=C1C(Cl)=C(Nc2ccc(S(=O)(=O)NCCc3ccccn3)cc2)C(=O)c2ccccc21
IC50 (Plasmodium falciparum): Not Active | IC50 [1]: 5.88 µM | IC50 (HepG2): 10.3 µM | IC50 (A549): 31.4 µM | IC50 [2]: 1.37 µM | IC50 (Vero): 99.9 µM

COc1ccc(CCNS(=O)(=O)c2ccc(NC3=C(Cl)C(=O)c4ccccc4C3=O)cc2)cc1OC
IC50 (Plasmodium falciparum; [3]): 9.96 µM | IC50 [1]: 5.5 µM | IC50 (HepG2): 6.07 µM | IC50 (A549): 13 µM | IC50 [2]: 2.05 µM | IC50 (Vero): 21.1 µM

O=C1C(Cl)=C(Nc2cccc(S(=O)(=O)NCc3ccccn3)c2)C(=O)c2ccccc21
IC50 (Plasmodium falciparum): Not Active | IC50 [1]: 3.66 µM | IC50 (HepG2): 4.56 µM | IC50 (A549): 2.31 µM | IC50 [2]: 2.38 µM | IC50 (Vero): 2.82 µM

O=C1C(Cl)=C(Nc2cccc(S(=O)(=O)N3CCc4ccccc4C3)c2)C(=O)c2ccccc21
IC50 (Plasmodium falciparum; [3]): 7.27 µM | IC50 [1]: 6.08 µM | IC50 (HepG2): 11 µM | IC50 (A549): 21.9 µM | IC50 [2]: 1.92 µM | IC50 (Vero): 4.2 µM

COc1cc2c(cc1OC)CN(S(=O)(=O)c1ccc(NC3=C(Cl)C(=O)c4ccccc4C3=O)cc1)CC2
IC50 (Plasmodium falciparum; [3]): 2.8 µM | IC50 [1]: 5.21 µM | IC50 (HepG2): 14.4 µM | IC50 (A549): 20.2 µM | IC50 [2]: 1.73 µM | IC50 (Vero): 0.944 µM

C[C@H]1[C@@H](O)O[C@@H]2O[C@@]3(C)CC[C@H]4[C@H](C)CC[C@@H]1[C@@]24OO3 [ARTENIMOL]
IC50 (Plasmodium falciparum; [3]): 0.00142 µM

Cc1c2ccncc2c(C)c2c1[nH]c1ccccc12 [ELLIPTECINE]
IC50 (Vero): 4.05 µM

O=C1C(Cl)=C(Nc2ccc(S(=O)(=O)NCc3ccccn3)cc2)C(=O)c2ccccc21
IC50 (Plasmodium falciparum): Not Active | IC50 [1]: 5 µM | IC50 (HepG2): 3.3 µM | IC50 (A549): 5.88 µM | IC50 [2]: 1.37 µM | IC50 (Vero): 10.8 µM

O[C@@H](c1cc(C(F)(F)F)nc2c(C(F)(F)F)cccc12)[C@H]1CCCCN1 (relative stereo) [(S,R)-MEFLOQUINE]
IC50 (Plasmodium falciparum; [3]): 0.0269 µM

O=C1C(Cl)=C(Nc2ccc(S(=O)(=O)N3CCc4ccccc4C3)cc2)C(=O)c2ccccc21
IC50 (Plasmodium falciparum; [3]): 14.7 µM | IC50 [1]: 57.8 µM | IC50 (HepG2): 36.9 µM | IC50 (A549): 48.4 µM | IC50 [2]: 8.56 µM | IC50 (Vero): 20.3 µM

COc1cc([C@@H]2c3cc4c(cc3[C@@H](O[C@@H]3O[C@@H]5CO[C@@H](C)O[C@H]5[C@H](O)[C@H]3O)[C@H]3COC(=O)[C@H]23)OCO4)cc(OC)c1O [ETOPOSIDE]
IC50 (HepG2): 34 µM | IC50 [2]: 0.041 µM

O=C1C(Cl)=C(Nc2cccc(S(=O)(=O)NCCc3ccccc3)c2)C(=O)c2ccccc21
IC50 (Plasmodium falciparum; [3]): 6.3 µM | IC50 [1]: 9.47 µM | IC50 (HepG2): 12.8 µM | IC50 (A549): 31.1 µM | IC50 [2]: 3.3 µM | IC50 (Vero): 3.85 µM

COc1cccc2c1C(=O)c1c(O)c3c(c(O)c1C2=O)C[C@@](O)(C(=O)CO)C[C@@H]3O[C@H]1C[C@H](N)[C@H](O)[C@H](C)O1 [DOXORUBICIN]
IC50 [1]: 0.42 µM

O=C1C(Cl)=C(Nc2cccc(S(=O)(=O)NCCc3ccccn3)c2)C(=O)c2ccccc21
IC50 (Plasmodium falciparum): Not Active | IC50 [1]: 5.77 µM | IC50 (HepG2): 5.13 µM | IC50 (A549): 3.93 µM | IC50 [2]: 2.2 µM | IC50 (Vero): 20.2 µM

COc1cc2c(cc1OC)CN(S(=O)(=O)c1cccc(NC3=C(Cl)C(=O)c4ccccc4C3=O)c1)CC2
IC50 (Plasmodium falciparum; [3]): 8.79 µM | IC50 [1]: 26.4 µM | IC50 (HepG2): 43.3 µM | IC50 (A549): 63.1 µM | IC50 [2]: 2.34 µM | IC50 (Vero): 11.2 µM

O=C1C(Cl)=C(Nc2ccc(S(=O)(=O)NCCc3ccccc3)cc2)C(=O)c2ccccc21
IC50 (Plasmodium falciparum): Not Active | IC50 [1]: 4.93 µM | IC50 (HepG2): 6.27 µM | IC50 (A549): 11.2 µM | IC50 [2]: 2.18 µM | IC50 (Vero): > 107 µM

Reference: ChEMBL document CHEMBL3627632, “Novel 1,4-naphthoquinone-based sulfonamides: Synthesis, QSAR, anticancer and antimalarial studies” (Eur J Med Chem, 2015)
